Assay [1] can be described thus: Inhibition of PP2A. In outline: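 Substrate: DARPP-32 pThr34, from rat DARPP-32 expressed in E. coli as a His-tag fusion and phosphorylated by PKA with γ-32P-ATP. Enzyme: PP2A trimer partially purified from rat brain. Duplicate reactions, 10 min at room temperature, stopped with TCA. Supernatant and pellet 32P counted by Cerenkov.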
Assay [2] in a line: Inhibition of PP1. In outline: (§1)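 PP1 catalytic fragment acting on 32P-labeled phosphorylase a, which was made from rabbit muscle phosphorylase b with phosphorylase kinase. Duplicate reactions were started with substrate, run 10 min at room temperature and stopped with TCA. Released 32P measured by Cerenkov counting.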
The target of assay [3] is Calcineurin PP2B (Rattus norvegicus). Briefly: Inhibition of PP2B.
The target of assay [4] is Protein phosphatase 1A (Rattus norvegicus) (UniProt P20650). Briefly: Inhibition of PP2C alpha.
The target is the same in assay [5]. Briefly: Inhibition of PP2C alpha at 100 uM.
Assay [6] can be described thus: Inhibition of PP1 at 100 uM. The gist of the method:
as §1

Experimental findings from ChEMBL document CHEMBL1138185, “Discovery of protein phosphatase 2C inhibitors by virtual screening” (J Med Chem, 2006) are described below.

Active and inactive are the calls of the source. The rule behind the calls is not given here.

Chain of Protein phosphatase 1A (Rattus norvegicus) (P20650 whole entry, looked up): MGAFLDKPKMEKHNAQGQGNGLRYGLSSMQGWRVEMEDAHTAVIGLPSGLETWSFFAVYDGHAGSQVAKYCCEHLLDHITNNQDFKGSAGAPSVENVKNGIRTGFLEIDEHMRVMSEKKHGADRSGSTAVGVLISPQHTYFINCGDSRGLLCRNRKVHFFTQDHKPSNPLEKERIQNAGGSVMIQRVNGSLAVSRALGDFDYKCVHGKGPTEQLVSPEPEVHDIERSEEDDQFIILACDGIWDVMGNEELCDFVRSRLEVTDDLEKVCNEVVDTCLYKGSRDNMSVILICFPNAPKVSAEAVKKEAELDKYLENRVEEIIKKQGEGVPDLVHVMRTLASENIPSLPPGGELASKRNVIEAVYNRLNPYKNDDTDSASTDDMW

`CC1(C)N=C(N)N=C(N)N1c1ccc(CCCCc2ccccc2)cc1`: the IC50 in assay [1], in assay [2] and in assay [3] was 50 µM in each case. As to `C/N=C(N)/N=C(\N)Nc1cc2ccccc2c2ccccc12`, the concentration for half-maximal inhibition (IC50) (usually the concentration that gives 50% inhibition) in assay [4] was 20 µM. The inhibition (as a rule, the relative decrease from the control value, in per cent) in assay [5] was more than 50%. For `Cc1cc(N)c2cc(NC(=O)Nc3ccc4nc(C)cc(N)c4c3)ccc2n1`, the result in assay [1] and in assay [6] was Active. The same compound yielded an inhibition in assay [5] of more than 30%.

In the case of `CCCCCCCCCCCC1N=C(N)N=C(N)N1c1cccc(Br)c1` (configuration not stated), the outcome in assay [1] was Active. In the case of `CC(C)CC(N)C(=O)Nc1ccc2ccccc2c1` (configuration not stated), the inhibition in assay [5] was more than 30%. `Ic1ccc2c(c1)N(c1ccccc1)c1cc(Nc3ccc4nc5ccc(I)cc5[n+](-c5ccccc5)c4c3)ccc1N2` returned an inhibition in assay [5] of more than 50%. As to `CC1Oc2cc3c(-c4c(O)cc(O)c5c(O)c6c(cc45)OC(C)C(C)C6=O)c(O)cc(O)c3c(O)c2C(=O)C1C` (configuration not stated), in assay [1], the result was Active.
